Results collected from several papers.
Each line is one published result; the experiments were not run side by side.
BTK: Tyrosine-protein kinase BTK (BTK, Homo sapiens, UniProt Q06187)
BTK R28H: Tyrosine-protein kinase BTK (BTK, Homo sapiens, UniProt Q06187, R28H)

| Compound | target | read-out | action | method | concentration | quantity | result |
| --- | --- | --- | --- | --- | --- | --- | --- |
| Cc1ccc(C(=O)NCc2ccsc2)cc1C#Cc1cn(C(C)C)c2ncnc(N)c12 | BTK | enzyme activity | inhibitor |  | 1 µM | activity vs control | 73% |
| FC(F)c1nc2ccccc2n1-c1nc(N2CCOCC2)nc(N2CCOCC2)n1 | BTK | enzyme activity | inhibitor |  | 10 µM | remaining activity | 98% |
| CCC(=O)N[C@H]1CC[C@@H](C(=O)N(C)c2ccc(-c3nc4ccccc4o3)cc2)C1 | BTK | cell-free assay |  | competition with immobilised ligand | 1 µM | remaining binding | 77% |
| CN(C)C1CCN(CC#Cc2nn(C3CCCC3)c3nc(NCc4ccccc4)ncc23)C1 (stereo not drawn) | BTK | enzyme activity | inhibitor | FRET | 1 µM | inhibition | 5% |
| COc1ccc(F)cc1C(=O)NCc1ccc(-c2nn([C@@H](C)C(F)(F)F)c(N)c2C(N)=O)cc1 | BTK | binding |  | SPR |  | kon | 82000 M⁻¹ s⁻¹ |
| CC(=O)N1CCC(c2ccc(C(=O)NC(=N)N)cc2C(F)(F)F)CC1 | BTK | cell-free assay |  | competition with immobilised ligand | 1 µM | remaining binding | 100% |
| C=CC(=O)N1CCC[C@@H]1Cn1nc(-c2ccc(Oc3ccccc3)cc2F)c2c(N)ncnc21 | BTK | enzyme activity | inhibitor |  |  | kinact | 0.0034 s⁻¹ |
| O=C1NC(=O)c2cc(Nc3ccc(F)cc3)c(Nc3ccc(F)cc3)cc21 | BTK | cell-free assay |  |  | 0.5 µM | remaining signal | 94.3% |
| COc1cc(/C=C/C(=O)CC(=O)/C=C/c2ccc(O)c(OC)c2)ccc1O | BTK | enzyme activity | inhibitor |  | 1 µM | activity vs control | 90% |
| FC(F)(F)c1ccc2c(c1)nc(-c1cccnc1)n2C1CC1 | BTK | cell-free assay |  | competition with immobilised ligand | 1 µM | remaining binding | 93% |
| Cc1cc(NC(=O)c2cccc3cc(-c4cccc5[nH]nc(N)c45)ccc23)ccc1F | BTK | enzyme activity | inhibitor |  | 0.1 µM | activity vs control | 99% |
| CC(C)(O)[C@H]1CC[C@H](Nc2ccc3ncc(-c4cccc(C(F)(F)F)c4)n3n2)CC1 | BTK | enzyme activity | inhibitor |  | 1 µM | remaining activity | 88% |
| c1nc2c(Nc3ccc4c(c3)OCCO4)nc(Nc3ccc4c(c3)OCCO4)nc2[nH]1 | BTK | enzyme activity | inhibitor |  | 10 µM | activity vs control | 0.65% |
| Cc1cnc(NC2CCOCC2)nc1-n1cnc(C(=O)NC(CN)c2cc(F)cc(Cl)c2)c1 (stereo not drawn) | BTK R28H | enzyme activity | inhibitor | radiometric | 1 µM | remaining activity | 99% |
| COc1ccc2c(c1)O[C@@H](c1ccc(OC)c(OC)c1)C[C@H]2NC(=O)C1(c2ccc3c(c2)OC(F)(F)O3)CC1 | BTK | cell-free assay |  | competition with immobilised ligand | 1 µM | remaining binding | 81% |
| Oc1cccc(-c2nc(N3CCOCC3)c3oc4ncccc4c3n2)c1 | BTK | cell-free assay |  |  | 0.5 µM | remaining signal | 95.2% |
| CC(C)(C)c1nc2c(s1)c1nc(N)ncc1c1ccc(NS(=O)(=O)c3c(F)cccc3F)c(F)c12 | BTK | enzyme activity | inhibitor | radiometric | 1 µM | remaining activity | 75% |
| O=C(Nc1cnn(-c2csc(C(=O)NC3COC3)c2)c1)Nc1ccccc1Cl | BTK | enzyme activity | inhibitor |  | 5 µM | remaining activity | 92.6% |
| CS(=O)(=O)N1CCCC(NC(=O)[C@H](CCC2CCCCC2)NC(=O)c2ccc(CNC(=O)c3cnc4ccccn34)cc2)C1 (stereo partly drawn) | BTK | cell-free assay |  | competition with immobilised ligand | 0.1 µM | remaining binding | 100% |
| CC(C)(C=C(C#N)C(=O)N1CCC[C@H]1Cn1nc(-c2ccc(Oc3ccccc3)cc2F)c2c(N)ncnc21)N1CCOCC1 | BTK | enzyme activity | inhibitor |  |  | kinact | 0.0048 s⁻¹ |
| Cc1ccc(NC(=O)c2ccc(C)c(C(F)(F)F)c2)cc1C#Cc1nn(C2CCC(O)CC2)c2ncnc(N)c12 (stereo not drawn) | BTK R28H | cell-free assay |  |  | 10 µM | remaining signal | 71% |
| CCC(=N\O)/C(C)=C/c1ccc(F)cc1 | BTK | cell-free assay |  | competition with immobilised ligand | 1 µM | remaining binding | 78% |
| COc1cc2c(N3CCN(C(=O)Nc4ccc(OC(C)C)cc4)CC3)ncnc2cc1OCCCN1CCCCC1 | BTK | cell-free assay |  |  | 0.5 µM | remaining signal | 102% |
| N#CC1(c2ccccn2)CCN(Cc2cc(C(=O)N3CCCC3)c(=O)n3ccccc23)CC1 | BTK | cell-free assay |  | competition with immobilised ligand | 1 µM | remaining binding | 100% |
| CC(C)(C)C(=O)c1sc(NC2CCCCC2)nc1N | BTK | enzyme activity | inhibitor |  | 10 µM | remaining activity | 79% |
| Cc1cc(NC(=O)c2cccc(S(F)(F)(F)(F)F)c2)cc(-n2ccn3nc(-c4cccnc4)cc23)c1 | BTK | cell-free assay |  | competition with immobilised ligand | 1 µM | remaining binding | 83.8% |
| COc1cc(Nc2cnc(C#N)c(O[C@H](C)CN(C)C)n2)ncc1-c1cnn(C)c1 | BTK | enzyme activity | inhibitor | radiometric | 1 µM | remaining activity | 88% |
